This note sets out measurements from ChEMBL document CHEMBL4834471 (J Med Chem, 2021).

The nature of data set [1]: Drug concentration in peritoneal exudate of CD-1 mouse at 30 mg/kg, po after 30 mins. The settings on record: read-out: Ct. It is filed as ADME, organism-based, Peritoneal fluid. The method in brief:
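Oral dosing at 30 mg/kg in zymosan peritonitis; mice killed 30 min after zymosan injection. Compound concentrations measured in plasma and in peritoneal exudate.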

The subject of data set [2] is Mus musculus. In words: Antiinflammatory activity in zymosan-induced CD-1 mouse peritonitis model assessed as increase in RvE3 levels at 10 mg/kg, po preincubated with compound for 60 mins followed by zymosan addition and measured after 30 mins by UPLC-MS/MS analysis. The class given is functional, organism-based. The settings on record: time 90.0 min. The method in brief:
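Oral dosing at 10 mg/kg in zymosan peritonitis; mice killed 30 min after zymosan. Peritoneal exudate lipid mediators and fatty acids profiled by UPLC-MS/MS, with LTC4 measured by ELISA; results expressed as fold change versus vehicle.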

Data set [3] is described as follows: Drug metabolism in human liver-on-chip assessed as compound oxidization at 12a' or 13' of omega-carboxylic acid incubated for 48 hrs by UPLC-MS/MS anlaysis. It is filed as ADME, tissue-based. In short, it runs like this:
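Liver-on-chip built from differentiated HepaRG cells (hepatocyte-like and biliary-like) with a HUVEC endothelial layer. Loaded with compound at 1 μM and incubated 48 h; compound and metabolites quantified from extracted chromatograms; n = 3 independent experiments.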

Data set [4] deals with T1, Polyunsaturated fatty acid lipoxygenase ALOX15 (Homo sapiens) (UniProt P16050).
T1 sequence (whole entry): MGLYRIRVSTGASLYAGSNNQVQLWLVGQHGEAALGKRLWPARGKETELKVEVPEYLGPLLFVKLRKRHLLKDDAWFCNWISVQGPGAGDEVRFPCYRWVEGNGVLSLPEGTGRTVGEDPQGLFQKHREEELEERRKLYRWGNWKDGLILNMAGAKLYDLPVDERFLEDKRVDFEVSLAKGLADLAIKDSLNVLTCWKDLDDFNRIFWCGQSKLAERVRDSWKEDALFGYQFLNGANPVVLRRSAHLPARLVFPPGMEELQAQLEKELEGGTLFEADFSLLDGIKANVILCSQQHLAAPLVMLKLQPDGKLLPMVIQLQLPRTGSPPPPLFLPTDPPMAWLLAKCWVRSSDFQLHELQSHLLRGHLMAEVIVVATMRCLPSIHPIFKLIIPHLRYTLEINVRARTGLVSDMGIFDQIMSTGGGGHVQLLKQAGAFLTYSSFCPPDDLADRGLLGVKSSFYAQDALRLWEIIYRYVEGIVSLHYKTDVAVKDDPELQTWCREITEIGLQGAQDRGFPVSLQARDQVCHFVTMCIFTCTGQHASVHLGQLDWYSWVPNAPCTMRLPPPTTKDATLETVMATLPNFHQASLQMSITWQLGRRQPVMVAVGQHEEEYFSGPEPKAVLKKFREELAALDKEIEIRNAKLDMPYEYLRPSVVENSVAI
In words: Inhibition of 15-LOX in human PMNL assessed as reduction in 15-LOX product formation at 10 uM treated with AA and A23187 by RP-HPLC method. It is filed as tissue-based.

Data set [5] concerns the target T2, Bifunctional epoxide hydrolase 2 (Homo sapiens) (UniProt P34913).
T2 sequence (whole entry): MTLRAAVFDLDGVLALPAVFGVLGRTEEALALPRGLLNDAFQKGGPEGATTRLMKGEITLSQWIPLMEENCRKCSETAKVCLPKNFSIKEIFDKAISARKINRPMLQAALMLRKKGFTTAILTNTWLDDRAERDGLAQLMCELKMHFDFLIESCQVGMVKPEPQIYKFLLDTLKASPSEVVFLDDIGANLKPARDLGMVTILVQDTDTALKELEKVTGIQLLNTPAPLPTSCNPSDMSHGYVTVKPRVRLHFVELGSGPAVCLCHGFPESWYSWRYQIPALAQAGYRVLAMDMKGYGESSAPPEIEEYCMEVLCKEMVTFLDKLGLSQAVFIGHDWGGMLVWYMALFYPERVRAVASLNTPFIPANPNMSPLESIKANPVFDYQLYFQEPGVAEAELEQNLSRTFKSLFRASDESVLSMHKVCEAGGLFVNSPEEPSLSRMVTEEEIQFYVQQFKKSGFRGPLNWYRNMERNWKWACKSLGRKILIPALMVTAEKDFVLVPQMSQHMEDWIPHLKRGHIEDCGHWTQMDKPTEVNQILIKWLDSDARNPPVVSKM
Kind of data set: Inhibition of recombinant human sEH expressed in Sf9 insect cells at 10 uM using PHOME as substrate preincubated for 10 mins followed by substrate addition and measured after 60 mins by fluorescence microplate method. The settings on record: time 70.0 min.

For data set [6], the system named is Mus musculus. Kind of data set: Antiinflammatory activity in zymosan-induced CD-1 mouse peritonitis model assessed as reduction in immune cell infiltration into peritoneal cavity at 10 mg/kg, ip preincubated with compound for 30 mins followed by zymosan addition and measured after 4 hrs. The class given is functional, organism-based. The settings on record: time 270.0 min. In short, it runs like this:
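Zymosan peritonitis with compound 10 mg/kg i.p. Vascular permeability assessed at 30 min after zymosan. Exudate LTB4 (ELISA) and peritoneal immune cell infiltration assessed at 4 h. Two-tailed unpaired t-test of log data.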

Data set [7] can be described thus: Cytotoxicity against human PBMC assessed as reduction in metabolic activity at <=1 uM after 2 to 24 hrs by MTT assay. The settings on record: time 2-24 hrs. In short, it runs like this: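 PBMC at 2 × 10^6/mL in monocyte medium treated 2 or 24 h at 37 °C, 5% CO2, with 0.1% DMSO vehicle. MTT added for 4 h in the dark, formazan solubilized in SDS/HCl, absorbance read at 570 nm.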
For orientation: Formazan colour is commonly taken as a measure of viable cells.

For data set [8], the target named is T1, Polyunsaturated fatty acid lipoxygenase ALOX15 (Homo sapiens). Kind of data set: Inhibition of 15-LOX in human PMNL assessed as reduction in 15-LOX product formation at 0.03 to 0.2 uM treated with AA and A23187 by RP-HPLC method. It is filed as tissue-based. The settings on record: dose 0.03-0.2 µM.
The next data set concerns Keratinocyte. Kind of data set: Antiinflammatory activity in cytokine cocktail-induced reconstructed human epidermis model assessed as decrease in pH at 5 to 25 uM after 4 days. It is filed as functional, cell-based. The settings on record: dose 5-25 µM, time 4.0 day. In short, it runs like this: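 Reconstructed human epidermis exposed to compound and stressed with a cytokine cocktail for 4 days. Readouts: IL-8 in growth medium, H&E morphology, transepidermal water loss, stratum corneum permeability to Lucifer yellow with DAPI nuclear stain, and surface pH. n = 2–3 independent experiments.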

Data set [9] is described as follows: Antioxidant activity assessed as DPPH radical scavenging activity at 0.1 to 10 uM incubated for 30 mins by microplate reader based assay. The settings on record: dose 0.1-10 µM. It is filed as functional. The method in brief:
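Compound incubated with DPPH (50 mM, as printed) in ethanol for 30 min, then absorbance read at 520 nm. Ascorbic acid at 25 μM used as positive control; n = 4 independent experiments.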
For orientation: DPPH is a stable violet radical that fades when it is reduced.

Data set [10] has as its system Mus musculus. Kind of data set: Antiinflammatory activity BALB/c mouse assessed as inhibition of carbachol-induced bronchial reactivity at 10 mg/kg, po administered on day 0 and 7 and measured upto 21 days. It is filed as functional, organism-based. The settings on record: time day <=21.
In another data set the test system is Monocyte. Kind of data set: Cytotoxicity against human monocytes assessed as reduction in LDH release at <=1 uM after 2 to 24 hrs by CytoTox96 nonradioactive assay. It is filed as cell-based. The settings on record: time 2-24 hrs. In short, it runs like this: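 Monocytes at 4 × 10^5/mL in monocyte medium treated 2 or 24 h at 37 °C, 5% CO2, with 0.1% DMSO vehicle. LDH release measured by CytoTox 96 kit, with Triton X-100 (0.8%) defining maximum release.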

The source made the active and inactive calls. No cut-off for these calls is given here.

`C/C(=C\CC/C(C)=C/CC[C@]1(C)CCc2c(C)c(O)c(C)c(C)c2O1)CCC=C(CO)CO`: the concentration at 0.5 h in data set [1] was 0.5 nM. In addition, the result in the data set with Mus musculus [2], in the data set on Mus musculus [6], in the data set on Keratinocyte and in the data set with Mus musculus [10] was Active. For the same molecule, the Drug metabolism result in data set [3] was “Metabolite_Detected”. Besides, the inhibition result in [4], in data set [5] and in [8] was “inactive” throughout. The Activity entry (in data set [7]; in the data set with Monocyte) was “Non-Toxic” each time. In addition, the result in [9] was inactive.
